Reference: publication PMC4304478 (Journal of the American Chemical Society, 2014)
*1 amine or outer side, *2 acyl side, *3 side chain or, on linkers, in order; H or OH if unused. Bridges are numbered along the chain shown (N, C = ends). Roman numbers before positions name the chains, in order. Where no end group is shown, it is not given here. [ ]: non-standard residue; d: D form. X1 = O=C(NCCCOCCCCOCCCNC(=O)c1ccc(/C=N/OCC(=O)[*:2])cc1)c1ccc(/C=N/OCC(=O)[*:1])cc1; Dap = NC[C@H](N)C(=O)O

Assays:
[1] = test system: MDA-MB-231 cells; experiment: Cell proliferation assay; format: cell-based, human; conditions: varying concentrations, 12–72 h, Cell Counting Kit-8; relative to cilengitide
Outline: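 MDA-MB-231 cells exposed to varying concentrations of test knottins or a reference compound for 12–72 h. Proliferation was read out as […] activity in living cells with the CCK-8 kit. Concentration–response was read at 72 h, and the time course used 1 μM protein. Values are expressed relative to an untreated control.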

[2] = target: integrin receptors (αvβ5) expressed on MDA-MB-231 cells (Homo sapiens, UniProt P06756+P18084); experiment: Competition binding assay with Alexa488-2.5F on MDA-MB-231 cells; conditions: from competition IC50 values
Chain of integrin receptors (αvβ5) expressed on MDA-MB-231 cells (P06756 891-1048): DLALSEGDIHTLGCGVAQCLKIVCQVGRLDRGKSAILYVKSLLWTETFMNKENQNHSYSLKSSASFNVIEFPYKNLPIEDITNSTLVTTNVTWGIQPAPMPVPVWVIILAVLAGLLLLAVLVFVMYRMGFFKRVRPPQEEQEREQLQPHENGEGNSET
Chain of integrin receptors (αvβ5) expressed on MDA-MB-231 cells (P18084 24-799): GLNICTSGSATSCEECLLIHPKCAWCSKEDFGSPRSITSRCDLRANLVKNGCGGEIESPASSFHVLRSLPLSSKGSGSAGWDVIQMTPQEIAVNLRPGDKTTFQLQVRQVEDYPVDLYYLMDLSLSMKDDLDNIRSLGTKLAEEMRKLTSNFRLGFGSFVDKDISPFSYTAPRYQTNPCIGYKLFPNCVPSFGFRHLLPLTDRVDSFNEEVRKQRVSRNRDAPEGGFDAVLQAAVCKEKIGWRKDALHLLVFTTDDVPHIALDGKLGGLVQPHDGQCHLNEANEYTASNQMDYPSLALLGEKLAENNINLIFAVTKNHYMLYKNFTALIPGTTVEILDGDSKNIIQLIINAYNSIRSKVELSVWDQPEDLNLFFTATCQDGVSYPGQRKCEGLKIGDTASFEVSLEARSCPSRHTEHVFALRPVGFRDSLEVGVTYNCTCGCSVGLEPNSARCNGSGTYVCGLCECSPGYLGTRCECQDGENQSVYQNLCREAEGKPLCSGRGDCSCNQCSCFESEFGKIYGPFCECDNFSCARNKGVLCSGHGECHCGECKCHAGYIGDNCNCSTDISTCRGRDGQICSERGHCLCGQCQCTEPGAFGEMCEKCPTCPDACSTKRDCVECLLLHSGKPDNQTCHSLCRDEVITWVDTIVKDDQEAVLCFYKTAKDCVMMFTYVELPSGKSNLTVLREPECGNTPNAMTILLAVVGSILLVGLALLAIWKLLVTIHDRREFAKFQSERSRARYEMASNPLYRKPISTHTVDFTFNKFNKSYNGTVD
Chain of integrin receptors (αvβ5) expressed on MDA-MB-231 cells (P06756 31-889): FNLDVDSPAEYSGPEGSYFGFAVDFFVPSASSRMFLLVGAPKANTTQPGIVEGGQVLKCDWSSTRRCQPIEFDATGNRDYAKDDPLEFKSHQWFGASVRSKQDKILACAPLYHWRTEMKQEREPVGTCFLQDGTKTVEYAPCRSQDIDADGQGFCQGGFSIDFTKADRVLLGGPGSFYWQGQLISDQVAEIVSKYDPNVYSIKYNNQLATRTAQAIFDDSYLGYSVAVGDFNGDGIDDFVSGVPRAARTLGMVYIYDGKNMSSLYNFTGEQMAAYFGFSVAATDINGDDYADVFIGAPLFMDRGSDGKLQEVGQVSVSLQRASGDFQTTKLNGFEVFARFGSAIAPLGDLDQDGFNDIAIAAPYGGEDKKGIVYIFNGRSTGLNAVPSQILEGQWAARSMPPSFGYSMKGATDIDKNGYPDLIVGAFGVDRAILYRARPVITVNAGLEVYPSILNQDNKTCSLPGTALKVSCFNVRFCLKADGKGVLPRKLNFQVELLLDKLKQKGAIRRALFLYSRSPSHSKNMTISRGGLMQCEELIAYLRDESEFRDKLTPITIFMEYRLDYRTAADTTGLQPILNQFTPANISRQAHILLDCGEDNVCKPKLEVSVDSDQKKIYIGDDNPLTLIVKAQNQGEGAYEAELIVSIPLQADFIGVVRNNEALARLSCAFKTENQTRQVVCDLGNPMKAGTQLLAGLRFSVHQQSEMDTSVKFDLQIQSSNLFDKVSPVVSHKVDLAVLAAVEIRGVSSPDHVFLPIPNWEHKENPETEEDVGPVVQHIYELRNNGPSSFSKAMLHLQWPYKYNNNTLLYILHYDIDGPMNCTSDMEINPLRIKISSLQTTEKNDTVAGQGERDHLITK

“I: GCPRPRGDNPPLTC[Dap]QDSDCLAGCVCGPNGFCG-NH2 / II: GCPRPRGDNPPLTC[Dap]QDSDCLAGCVCGPNGFCG-NH2 (disulfide I:2-I:24, I:14-I:26, I:20-I:32, II:2-II:24, II:14-II:26, II:20-II:32; linker I:15-II:15 via X1) [D2.5F_1]” was tested, and the “Inhibition of MDA-MB-231 cell proliferation” value [1] was “significantly more potent”, the “Increase in relative binding affinity compared with cilengitide” value [2] was 500 fold and the “Increase in relative binding affinity compared with the knottin monomer” value [2] was 60 fold.
